Data set [1] is described as follows: Pharmacokinetic study in healthy male subjects after oral desmopressin. In kind it is in vivo. Conditions: human, plasma, 0.4 mg. In a few lines:
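Healthy male volunteers (n=6), fasted 9 h, received a single oral 0.4 mg dose (2×0.2 mg tablets). Plasma was spun at 3200 rpm for 10 min, stored at −20±5 °C, spiked with IS, extracted and quantified by positive-ESI MRM UPLC–MS/MS (HSS T3 column, 40 °C; LLOQ 1.01 pg/mL). Non-compartmental analysis.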

Data set [2] is described as follows: Processed sample stability. In kind it is physicochemical. The settings on record: 45 h at 2-8 °C, UPLC-MS/MS, mean of n=6. In a few lines:
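Processed-sample stability was tested at LQC and HQC in human plasma, six replicates per level: autosampler 48 h, wet extract 45 h, reinjection 24 h. Extracts were analysed by UPLC–MS/MS against a 9-point calibration of 1.01–200 pg/mL. Acceptance was accuracy within ±15% and precision ≤15% RSD.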

On to `NC(=O)CC[C@@H]1NC(=O)[C@H](Cc2ccccc2)NC(=O)[C@H](Cc2ccc(O)cc2)NC(=O)CCSSC[C@@H](C(=O)N2CCC[C@H]2C(=O)N[C@H](CCCN=C(N)N)C(=O)NCC(N)=O)NC(=O)[C@H](CC(N)=O)NC1=O` [desmopressin], for which, in data set [1], the area under the curve AUC(0-inf) – broadly, the area under the concentration-time curve extrapolated to infinity – was determined as 0.157 ± 0.051 ng·h/mL; the AUC(0-t) (commonly the area under the concentration-time curve up to a stated or last time point) is 0.149 ± 0.046 ng·h/mL; the Cmax (as a rule, the maximum level reached in the sampled fluid or tissue) was determined as 0.035 ± 0.0081 ng/mL; the time to peak (Tmax) (as a rule, the time from dosing to the highest level) was determined as 1.4 ± 0.48 h. In data set [1], the half-life – broadly, the time in which the quantity being followed falls by half – was 3.48 ± 0.5 h and the level at 1.25 h was determined as 0.0361 ng/mL. In addition, the “Accuracy/stability (%), Process (wet extract)” value in data set [2] (spiked 3.05 pg/mL (LQC)) was 94.84%. Moreover, in data set [2] (spiked 156.23 pg/mL (HQC)), the “Accuracy/stability (%), Process (wet extract)” value worked out at 99.20%.

The record behind these values is publication PMC5790683 (Journal of Pharmaceutical Analysis, 2013).
